Test results: ChEMBL document CHEMBL3217724, “Synthesis and evaluation of a series of benzothiophene acrylonitrile analogs as anticancer agents” (Medchemcomm, 2013)
Calls of active or inactive are those of the source. The rule behind the calls is not given here.

Columns and labels:
K562 = assay: Growth inhibition of human K562 cells; format: functional
Summary of the method: (§1)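 NCI 60-human-cancer-cell-line panel, five-dose screen after a preliminary screen. GI50 is the molar concentration giving 50% growth inhibition.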

[1] = Growth inhibition of human MOLT4 cells; format: functional; details: MOLT-4; summary of the method: as §1
HL-60(TB) = assay: Growth inhibition of human HL-60(TB) cells; format: functional; summary of the method: as §1
CCRF-CEM = assay: Growth inhibition of human CCRF-CEM cells; format: functional; summary of the method: as §1
PC-3 [2] = assay: Induction of apoptosis in human PC3 cells assessed as formation of mitotic castastrophe at 10 to 100 nM after 72 hrs by Hoechst 33342 staining; format: functional, cell-based
Summary of the method: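 PC3 prostate cancer cells were treated 72 h at 10 and 100 nM. Nuclei were stained with Hoechst 33342 and visualized by fluorescence imaging.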

[3] = target: T1, Tubulin beta (Homo sapiens) (UniProt P68371+Q9H4B7+Q13509+P04350+Q3ZCM7+P07437+Q13885+Q9BVA1+Q9BUF5+A6NNZ2); assay: Inhibition of tubulin beta in human PC3 cells assessed as multiple spindle-poles formation at 100 nM after 24 hrs by DAPI-staining based immunofluorescence assay; format: cell-based; details: PC-3
Summary of the method: (§2)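 PC3 cells were treated 24 h at 100 nM, with docetaxel 100 nM for comparison. Tubulin immunofluorescence with DAPI nuclear counterstain was used to score chromosome overduplication and multiple spindle poles.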

[4] = target: T1, Tubulin beta (Homo sapiens); assay: Inhibition of tubulin beta in human PC3 cells assessed as chromosomal overduplication at 100 nM after 24 hrs by DAPI-staining based immunofluorescence assay; format: cell-based; details: PC-3; summary of the method: as §2
PC-3 [5] = assay: Induction of beta tubulin de-stabilization in human PC3 cells at 1 to 100 nM after 24 hrs by DAPI-staining based immunofluorescence assay; format: cell-based
Summary of the method: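 PC3 cells were treated 24 h at 1, 10 and 100 nM, then immunostained for beta-tubulin with DAPI nuclear counterstain. Docetaxel (stabilizer) and vinblastine (destabilizer) at 10 nM served as references.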

Tubulin (Homo sapiens) = Tubulin (Homo sapiens) (UniProt P68371+Q9H4B7+P0DPH7+P68366+Q13509+Q71U36+P04350+Q3ZCM7+P07437+P68363+Q9BQE3+Q6PEY2+Q13885+Q9BVA1+Q9BUF5); assay: Inhibition of tubulin polymerization (unknown origin) after 1 hr; format: protein-complex assay
Summary of the method: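 Purified tubulin was allowed to polymerize for 1 h with increasing concentrations of compound. Docetaxel and vinblastine were the stabilizing and destabilizing references.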

LLC-PK1 [6] = assay: Resistance factor, ratio of GI50 for pig LLC-PK1 cells expressing MDR1 to GI50 for pig LLC-PK1 cells; set-up: species or system Sus scrofa
Summary of the method: (§3)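 Porcine epithelial L-MDR1 (P-gp expressing) cells and their non-expressing parent line were exposed to compound for 72 h. Viability was read with AlamarBlue dye and GI50 derived. P-gp expression was verified by Western blot with β-actin as loading control. The resistance ratio compares GI50 in MDR1 versus parent cells.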

LLC-PK1 [7] = assay: Growth inhibition of pig LLC-PK1 cells expressing MDR1 by Alamar Blue assay; format: functional; details: Sus scrofa; summary of the method: as §3
[8] = Growth inhibition of pig LLC-PK1 cells by Alamar Blue assay; format: cell-based, Sus scrofa
Summary of the method: (§4)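 Cell viability was read with AlamarBlue dye in 96-well format and GI50 values derived, to assess P-gp effects. Cells were P-gp-expressing NCI/ADR-Res ovarian cancer cells and L-MDR1 porcine epithelial cells, each with its non-expressing parent line. P-gp expression was confirmed by Western blot with β-actin as loading control. Resistance is the GI50 in the P-gp line over the GI50 in the parent line.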

[9] = Growth inhibition of P-gp expressing human NCI-ADR-RES cells by Alamar Blue assay; format: functional
Summary of the method: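 72-h cytotoxicity in 96-well plates with AlamarBlue viability dye, giving GI50. Line 1 uses docetaxel-resistant PC3 prostate cells (PC3-DR), and line 2 uses NCI/ADR-Res ovarian cells. P-gp expression in both was confirmed by Western blot, with β-actin as the loading control.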

[10] = Growth inhibition of human OVCAR8 cells by Alamar Blue assay; format: functional; details: OVCAR-8; summary of the method: as §4
PC-3 [11] = assay: Growth inhibition of human PC3 cells after 72 hrs by Alamar Blue assay; format: functional; details: PC-3, 72 h
Summary of the method: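 PC3 prostate cancer cells and docetaxel-resistant PC3-DR cells were exposed to drug for 72 hours in 96-well format. Viability was read with AlamarBlue dye and GI50 derived. Resistance is the GI50 in PC3-DR over the GI50 in parental PC3.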

T47D = assay: Growth inhibition of human T47D cells; format: functional
Summary of the method: (§5)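 NCI 60-cell-line panel, five-dose screen; GI50 is the molar concentration giving 50% growth inhibition.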

[12] = Growth inhibition of human Hs578T cells; format: functional; details: Hs-578T; summary of the method: as §1
[13] = Growth inhibition of human BT549 cells; format: functional; details: BT-549; summary of the method: as §1
MDA-MB-231 = assay: Growth inhibition of human MDA-MB-231 cells; format: functional; summary of the method: as §1
DU-145 = assay: Growth inhibition of human DU145 cells; format: functional; summary of the method: as §1
MCF7 = assay: Growth inhibition of human MCF7 cells; format: functional; summary of the method: as §1
[14] = Growth inhibition of human UO31 cells; format: functional; details: UO-31; summary of the method: as §5
PC-3 [15] = assay: Growth inhibition of human PC3 cells; format: functional; summary of the method: as §1
TK-10 = assay: Growth inhibition of human TK10 cells; format: functional; summary of the method: as §5
[16] = Growth inhibition of human RXF393 cells; format: functional; details: RXF 393; summary of the method: as §1
SN12C = assay: Growth inhibition of human SN12C cells; format: functional; summary of the method: as §5
ACHN = assay: Growth inhibition of human ACHN cells; format: functional; summary of the method: as §1
CAKI-1 = assay: Growth inhibition of human Caki1 cells; format: functional; summary of the method: as §1
A498 = assay: Growth inhibition of human A498 cells; format: functional; summary of the method: as §1
SK-OV-3 = assay: Growth inhibition of human SKOV3 cells; format: functional; summary of the method: as §5
786-0 = assay: Growth inhibition of human 786-0 cells; format: functional; summary of the method: as §1
[17] = Growth inhibition of human NCI-ADR-RES cells; format: functional; summary of the method: as §1
[18] = Growth inhibition of human OVCAR5 cells; format: functional; details: OVCAR-5; summary of the method: as §1
PC-3 [19] = assay: cells; details: Homo sapiens, PC-3, 72 h

COc1cc(/C(C#N)=C/c2cc3ccccc3s2)cc(OC)c1OC
GI50 (K562): 30.4 nM | GI50 [1]: 39.7 nM | GI50 (HL-60(TB)): 24.4 nM | GI50 (CCRF-CEM): 25.1 nM | Activity (PC-3 [2]): Active | inhibition [3]: Active | inhibition [4]: Active | Activity (PC-3 [5]): Active | inhibition (Tubulin (Homo sapiens)): Dose-dependent effect | RatioGI50 (LLC-PK1 [6]): 1.2 | GI50 (LLC-PK1 [7]): 11.7 nM | GI50 [8]: 9.7 nM | GI50 [9]: 3.2 nM | GI50 [10]: 5.2 nM | GI50 (PC-3 [11]): 8.6 nM | GI50 (T47D): > 100 nM | GI50 [12]: 42.7 nM | GI50 [13]: 36.6 nM | GI50 (MDA-MB-231): 33 nM | GI50 (DU-145): 21.1 nM | GI50 (MCF7): 40.2 nM | GI50 [14]: 52.4 nM | GI50 (PC-3 [15]): 45 nM | GI50 (TK-10): 36.3 nM | GI50 [16]: 24.9 nM | GI50 (SN12C): 68.4 nM | GI50 (ACHN): 73.2 nM | GI50 (CAKI-1): 51.4 nM | GI50 (A498): 28.8 nM | GI50 (SK-OV-3): 47.2 nM | GI50 (786-0): 12.2 nM | GI50 [17]: 27.5 nM | GI50 [18]: 61.5 nM | GI50 (PC-3 [19]): 7.6 nM
